Experiments:
[1] = biological target: T1, Mitogen-activated protein kinase 14 (Homo sapiens, UniProt Q16539); experiment: Inhibition of LPS-stimulated TNFalpha production in human THP1 cells; format: functional, cell-based, THP-1
Procedure, shortened: (§1)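 THP-1 human monocytic cells, in duplicate cultures, were preincubated with or without inhibitor for 15 min. TNF-α release was then stimulated with LPS at 1 µg/ml final. Secreted TNF-α was quantified by ELISA 4 h after stimulation. Cell viability after the 4 h incubation was assessed by MTS assay.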

[2] = biological target: T1, Mitogen-activated protein kinase 14; experiment: Inhibition of LPS-stimulated TNFalpha production in human THP1 cells at 1 uM; format: functional, cell-based; details: THP-1; procedure, shortened: as §1

T1 sequence (Q16539 whole entry): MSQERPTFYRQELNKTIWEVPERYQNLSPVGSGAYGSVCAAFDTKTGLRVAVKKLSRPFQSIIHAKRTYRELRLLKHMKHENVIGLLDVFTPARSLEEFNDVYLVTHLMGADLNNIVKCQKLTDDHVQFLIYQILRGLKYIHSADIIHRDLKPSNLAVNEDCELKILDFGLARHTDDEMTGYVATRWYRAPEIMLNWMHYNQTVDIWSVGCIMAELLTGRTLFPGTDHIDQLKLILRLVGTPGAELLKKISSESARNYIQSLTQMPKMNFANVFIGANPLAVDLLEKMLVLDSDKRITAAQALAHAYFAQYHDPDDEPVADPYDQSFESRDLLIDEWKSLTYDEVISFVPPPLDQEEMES

| Compound | IC50 [1] | inhibition [2] |
| --- | --- | --- |
| COC[C@H](C)Nc1nccc(N(C(=O)Nc2ccccc2Cl)c2ccc(N(C)C)cc2)n1 | > 5 µM |  |
| C[C@H](Nc1nccc(N(C(=O)Nc2ccccc2Cl)c2ccc(F)cc2)n1)C(C)(C)O | 0.122 µM |  |
| COC[C@H](C)Nc1nccc(N(C(=O)Nc2ccccc2C)c2ccc(F)cc2)n1 | 3.65 µM |  |
| CN1CCN(c2nccc(N(C(=O)Nc3ccccc3Cl)c3ccc(F)cc3)n2)CC1 | > 5 µM |  |
| COc1ccc(N(C(=O)Nc2ccccc2C)c2ccnc(N[C@@H](C)C(C)(C)O)n2)cc1 | 0.135 µM |  |
| Cc1ccccc1NC(=O)N(c1ccc(N(C)C)cc1)c1ccnc(N[C@@H](C)c2ccccc2)n1 | > 5 µM |  |
| C[C@H](Nc1nccc(N(C(=O)Nc2c(Cl)cccc2Cl)c2ccc(F)cc2)n1)C(C)(C)O |  | 63% |
| O=C(Nc1ccccc1Cl)N(c1ccc(F)cc1)c1ccnc(N2CCOCC2)n1 | > 5 µM |  |
| COc1ccc(N(C(=O)Nc2ccccc2Cl)c2ccnc(N[C@@H](C)C(C)(C)O)n2)cc1 | 0.092 µM |  |
| COC[C@H](C)Nc1nccc(N(C(=O)Nc2ccccc2C)c2ccccc2)n1 | 1 µM |  |

The remaining lines, values ahead:

| IC50 [1] | inhibition [2] | Compound |
| --- | --- | --- |
| 3.61 µM |  | CCOC(=O)N1CCC(Nc2nccc(N(C(=O)Nc3ccccc3Cl)c3ccc(F)cc3)n2)CC1 |
| > 5 µM |  | COCC(C)Nc1nccc(N(N)C(=O)Nc2ccccc2Cl)n1 (single isomer, unassigned) |
| 3.1 µM |  | COC[C@H](C)Nc1nccc(N(C(=O)Nc2ccccc2Cl)c2ccc(F)cc2)n1 |
| 6.16 µM |  | C[C@H](Nc1nccc(N(C(=O)Nc2ccccc2Cl)c2cccc(F)c2)n1)c1ccccc1 |
| 0.539 µM |  | O=C(Nc1ccccc1Cl)N(c1ccc(F)cc1)c1ccnc(NC2CCOCC2)n1 |
| 1.42 µM |  | CCCS(=O)(=O)N1CCC(Nc2nccc(N(C(=O)Nc3ccccc3Cl)c3ccc(F)cc3)n2)CC1 |
| > 5 µM |  | COC[C@H](C)Nc1nccc(N(C(=O)Nc2ccc(C(F)(F)F)cc2)c2ccc(F)cc2)n1 |
| 0.843 µM |  | C[C@H](Nc1nccc(N(C(=O)Nc2ccccc2Cl)c2ccc(F)cc2)n1)c1ccccc1 (stereo in doubt; 5h) |
| 0.176 µM |  | Cc1ccccc1NC(=O)N(c1ccc(F)cc1)c1ccnc(N[C@@H](C)C(C)(C)O)n1 |
| > 5 µM |  | COC[C@H](C)Nc1nccc(N(C)C(=O)Nc2ccccc2C)n1 |
| 0.718 µM |  | C[C@H](Nc1nccc(N(C(=O)Nc2ccccc2Cl)c2ccccc2)n1)C(C)(C)O |
| 2.88 µM |  | COC[C@H](C)Nc1nccc(N(C(=O)Nc2ccccc2F)c2ccc(F)cc2)n1 |
| > 5 µM |  | C[C@H](Nc1nccc(N(C(=O)Nc2ccccc2Cl)c2ccc(F)cc2)n1)c1ccccc1 (stereo in doubt; 5i) |
